# Exocytosis inh: lytic granule exocytosis inhibition; TALL-104 LAMP-1 surface exposure, flow cytometry; cells stimulated with thapsigargin and PMA; inhibition, % at 10 µM; actives 0.66% (n = 360,000); AID 651702;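 active = inhibition above about 55%, limit read from the data; inconclusive = no clear call, values can overlap the other calls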
# MPTP block: permeability transition pore inhibition; isolated mouse mitochondria, Ca2+ swelling absorbance, 30 min; inhibition, % at 10 µM; actives 1.4% (n = 360,000); AID 602449;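 active = inhibition of 50% or more, scaled per plate between neutral and stimulator controls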;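 also: 0% = DMSO wells given calcium and 100% = 1 mM EGTA wells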
# hiPSC survival: hiPSC single-cell survival enhancement | ATPlite luminescence; 100% = ROCK inhibitor wells, 0% = DMSO | survival enhancement, % at 20 µM | actives 0.044% (n = 360,000) | AID 602274; in the data active = survival enhancement above about 18%;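 also: cells exposed to compounds for 16 hours before the ATP read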
# Apaf-1 inh: inhibitors of human Apaf-1 apoptosome. O14727. reconstituted apoptosome caspase-3 activity, DEVD-Rh110 fluorescence. inhibition, % at 20 µM. actives 0.71% (n = 330,000). AID 489030; active = inhibition of at least 40% at 20 µM;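 also: plate controls were DMSO wells for no effect and DEVD-CHO caspase inhibitor wells for full effect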
# Target sequence (O14727 whole entry, looked up): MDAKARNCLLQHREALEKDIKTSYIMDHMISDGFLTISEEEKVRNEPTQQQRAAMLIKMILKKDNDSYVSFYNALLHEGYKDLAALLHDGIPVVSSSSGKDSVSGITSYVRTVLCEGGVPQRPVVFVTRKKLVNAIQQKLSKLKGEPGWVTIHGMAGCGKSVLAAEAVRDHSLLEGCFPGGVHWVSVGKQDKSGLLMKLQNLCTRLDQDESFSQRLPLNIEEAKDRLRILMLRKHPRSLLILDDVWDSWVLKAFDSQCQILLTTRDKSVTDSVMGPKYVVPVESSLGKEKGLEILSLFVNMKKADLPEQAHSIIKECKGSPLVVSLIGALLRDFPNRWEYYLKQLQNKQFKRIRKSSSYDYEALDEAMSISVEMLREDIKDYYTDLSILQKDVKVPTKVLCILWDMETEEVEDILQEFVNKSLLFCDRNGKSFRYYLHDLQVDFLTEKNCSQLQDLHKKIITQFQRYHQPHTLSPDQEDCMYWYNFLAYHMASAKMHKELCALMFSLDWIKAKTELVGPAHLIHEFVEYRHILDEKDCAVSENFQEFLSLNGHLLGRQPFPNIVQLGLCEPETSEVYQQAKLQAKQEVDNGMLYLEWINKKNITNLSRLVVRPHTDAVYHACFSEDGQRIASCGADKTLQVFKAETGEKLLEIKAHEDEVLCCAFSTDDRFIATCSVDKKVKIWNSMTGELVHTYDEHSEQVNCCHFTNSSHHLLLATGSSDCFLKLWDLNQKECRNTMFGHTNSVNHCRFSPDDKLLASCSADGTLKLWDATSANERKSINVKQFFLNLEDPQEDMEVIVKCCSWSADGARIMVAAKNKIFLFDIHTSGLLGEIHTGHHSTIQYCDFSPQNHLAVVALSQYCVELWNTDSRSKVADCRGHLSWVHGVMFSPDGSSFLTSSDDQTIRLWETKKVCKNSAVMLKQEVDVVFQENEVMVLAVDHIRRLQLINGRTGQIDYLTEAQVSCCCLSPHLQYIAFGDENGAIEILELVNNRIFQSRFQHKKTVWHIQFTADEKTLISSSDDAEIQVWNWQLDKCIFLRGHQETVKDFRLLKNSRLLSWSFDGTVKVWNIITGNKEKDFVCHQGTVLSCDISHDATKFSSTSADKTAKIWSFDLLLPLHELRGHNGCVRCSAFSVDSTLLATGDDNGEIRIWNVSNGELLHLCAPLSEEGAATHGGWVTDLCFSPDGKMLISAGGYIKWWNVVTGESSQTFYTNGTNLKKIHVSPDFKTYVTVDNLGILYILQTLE
#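 System – cell-free apoptosome with Apaf-1, procaspase-3 and caspase-9 · Buffer or medium – pH 7.5 Hepes buffer with CHAPS, BSA, DTT · Also added – cytochrome c with DEVD-Rh110 · Times – 30 min compound preincubation, 50 min activation, room temperature · Technique – Rh110 fluorescence intensity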
# beta cell repl: inducers of beta-cell replication in MIN6 cells; MIN6 cells proliferation, ATPlite luminescence, 48 h; cells starved in 0.2% serum; 100% = growth in 10% serum; proliferation, % at 10 µM; actives 0.29% (n = 330,000);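 active = compounds whose signal lies at least 3.5 SD above the mean of all wells on their plate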;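 also: 0% = DMSO-treated cells in low-serum medium and 100% = 10% serum control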
# UBC13 polyUb: blocks human UBC13 polyubiquitin chain formation; P61088; TR-FRET; actives 0.47% (n = 330,000); inhibition, % at 20 µM; AID 485273; in the data active = inhibition above about 45%, passing the limit was not always enough; inconclusive = no clear call, values can overlap the other calls
# MPTP counter: Rhodamine 123 counter-screen of mitochondrial pore hits; shares compounds with MPTP block; isolated mitochondria, membrane potential, Rhodamine 123 fluorescence; inhibition, % at 10 µM; actives 78% (n = 5,000); in the data active = inhibition above about 22%;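 also: 0% = DMSO vehicle and 100% = positive control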
# MPTP abs DR: MPTP inhibition, dose response swelling confirmation; IC50, µM; shares compounds with MPTP block; actives 58% (n = 780); isolated mitochondria swelling, absorbance; AID 651561; in the data active = IC50 below about 20 µM
# MPTP cs DR: active in counter-screen for permeability transition pore inhibitors. shares compounds with MPTP block. isolated mitochondria counterscreen, fluorescence read-out. IC50, µM. actives 49% (n = 780). AID 651564; in the data active = IC50 below about 80 µM
# * marks the source's active call; other numbers are inactive results; i = inactive; ? = inconclusive; . = not tested or not shown. Compounds with a hit are over-represented: about 3% of the library has one in this group of screens.
SMILES,Exocytosis inh,MPTP block,hiPSC survival,Apaf-1 inh,beta cell repl,UBC13 polyUb,MPTP counter,others
COc1ccc2[nH]c3c(c(=O)c2c1)CCCC3,4,0,-1,.,.,.,.,
COc1ccc(CCN(C)C(=O)C2CCN(Cc3ccc(C)cc3)CC2)cc1OC,-6,-2,1,2,1,4,.,
COCCOc1ccc(C(F)(F)F)cc1NC(=O)c1ccc(C)cc1,-4,58*,-1,-12,0,6,-6,MPTP abs DR=15*;MPTP cs DR=>80
CCOc1ccc(NC(=O)Nc2cc(OCC(F)(F)F)cc(OCC(F)(F)F)c2)cc1,1,80*,0,-14,-6,-6,71*,
O=C(NCCc1cn2ccccc2n1)c1cc(COc2ccc3ncccc3c2)on1,14,102*,0,-12,-7,12,92*,
COc1ccc(NC(=O)CCNC(=O)C2CCN(S(=O)(=O)c3ccccc3)CC2)cc1OC,-3,-1,-1,.,.,.,.,
O=C(CSc1nc2ccc([N+](=O)[O-])cc2[nH]1)NC1CCCCC1,-4,5,-1,-19,-1,10,.,
Cc1cc(NC(=S)Nc2cccnc2)ccc1Br,-7,88*,-1,-16,0,11,72*,
CC(NCc1cccc(OCc2ccccc2)c1)C(O)c1ccccc1 (stereo not drawn),-3,9,0,3,-6,18,.,
COc1ccc(C(C)=O)cc1CC(=O)Nc1ccccc1-c1ccccc1,14,1,0,3,0,-2,.,
O=S(=O)(NCC(Nc1ccccc1)c1ccccc1)c1ccc(Cl)cc1 (stereo not drawn),1,52*,-1,-245,-4,5,74*,
Cc1c(CCO)c(=O)n2c([nH]c3ccccc32)c1C#N,5,-1,0,24,0,1,.,
CCC(Sc1nc(C)cc(=O)[nH]1)C(=O)Nc1sc2c(c1C#N)CCCC2 (stereo not drawn),0,58*,1,-2,-4,-4,69*,
CN(CC(O)COc1ccc(OCC(O)CN(C)C2CCCCC2)cc1)C1CCCCC1 (stereo not drawn),-2,10,-6,-4,-4,1,.,
CC(C)Nc1ncnc2ccc(Br)cc12,3,59*,0,11,-3,36,38*,
CN1CCN(C(=O)C2=C[C@H](c3coc4ccccc4c3=O)C[C@H](OCCCCO)O2)CC1,-1,1,2,5,-3,11,.,
COc1ccc(CNC(=S)Nc2ccc(F)c(Cl)c2)cc1,0,96*,1,5,-5,2,97*,
CCCCN1C(=N)N([C@@H](C)CN2CCC[C@H]2CN2C(N)=NC[C@H]2CC(C)C)C[C@H]1Cc1ccccc1,-2,67*,10,18,-3,27,1,MPTP abs DR=9*;MPTP cs DR=>80
Cc1ccc(-c2cc3c(nn2)-c2ccccc2C3=O)cc1,4,5,-1,27,-6,-20,.,
Cc1occc(=O)c1OC(=O)Nc1ccc(Cl)c(Cl)c1,-7,99*,2,.,.,.,78*,
O=C(Nc1c(F)cc(F)cc1Br)c1cc(-c2ccc(O)cc2)on1,-6,92*,1,13,-3,10,23*,
S=C(NCc1cccs1)Nc1cccc(Cl)c1,0,91*,1,-7,-1,8,98*,
Cc1ccc(C2CC2C(=O)NNC(=S)Nc2ccc(Cl)cc2)cc1 (stereo not drawn),-3,53*,0,-1,-1,-18,73*,
Cc1ccc(C(C)C)c(OCC(=O)Nc2ccc3c(c2)nc(CCN2CCCCC2)n3C)c1,45,73*,0,30,-4,22,-20,MPTP abs DR=6.1*;MPTP cs DR=75*
CCCc1c(NC(=O)Nc2ccc(F)cc2)cnn1-c1ccccc1,4,52*,1,0,-1,3,67*,
SMILES,Exocytosis inh,MPTP block,hiPSC survival,Apaf-1 inh,beta cell repl,UBC13 polyUb,MPTP counter,others
COc1cc2c(C#N)c(N3CCN(c4ccccc4OC)CC3)nc(N)c2c(N)n1,4,2,-3,3,-3,32,.,
Cc1cccc(NC(=O)c2n[nH]c([N+](=O)[O-])c2Br)c1C,6,87*,0,-4,-2,14,86*,
Cc1ccc(NC(=O)NNC(=O)COc2ccc([N+](=O)[O-])cc2)cc1C,-16,1,0,10,1,-10,.,
S=C(Nc1ccc2c(c1)OCCO2)Nc1ccccc1Cl,-5,-1,0,-13,-5,-3,.,
CCOc1ccc(CCNC(=O)COC(=O)c2oc3ccccc3c2COC)cc1OCC,0,-1,-1,6,4,-1,.,
Fc1cccc(NC(=S)NCc2ccccc2Cl)c1,-5,86*,0,3,-3,2,97*,
Cc1ccc(C(=O)N/C(=C/c2cccnc2)C(=O)N2CCCCCC2)cc1,0,-1,0,-8,1,0,.,
CCCNC(=O)C1(C)CCCN(CCOc2ccccc2)C1 (stereo not drawn),-8,0,-3,.,.,.,.,
NCCCC[C@H]1CN=C(N)N1CCCCC1CCCCC1,-4,74*,-1,6,-4,23,-9,MPTP abs DR=i;MPTP cs DR=>80
N#C/C(=C/c1ccc(N2CCCCC2)o1)C(=O)Nc1ccc(Cl)cc1,9,1,-2,-13,0,-304,.,
Cc1cccc(NC(=O)c2cc3c(=O)n4ccccc4nc3n(CC(C)C)c2=N)c1,24,0,-4,11,-6,-3,.,
CCCCc1c(Cc2ccccc2)ncn1CCc1ccccc1OC,40,85*,0,.,.,.,114*,
CC1(C(=O)NCc2ccc3c(c2)OCO3)CCN1C(=O)CCc1ccc(Cl)cc1Cl (stereo not drawn),-2,0,4,.,.,.,.,
C=CCNC(=O)c1cc2c(=O)n3ccccc3nc2s1,-3,0,-1,0,-2,28,.,
O=C(c1ccc(O)cc1)c1ccc(C(=O)c2ccc(O)cc2)cc1,-10,69*,-2,-4,-3,-1,34*,
CCCn1c(=N)n(CCOc2ccc(OC)cc2)c2ccccc21,-2,54*,-1,-4,1,4,5,MPTP abs DR=8.8*;MPTP cs DR=23*
FC(F)(F)c1cnc(N2CCCN(C(=S)Nc3ccccc3)CC2)c(Cl)c1,1,70*,-1,2,-4,-3,51*,

# Screening results as filed in PubChem.
